ChEMBL document CHEMBL1141268, “Glycogen synthase kinase-3 (GSK-3) inhibitory activity and structure-activity relationship (SAR) studies of the manzamine alkaloids. Potential for Alzheimer's disease” (J Nat Prod, 2007)
Activity calls are given as the source filed them. The calls are words filed in the database; no cut-off is given here.

Columns and labels:
[1] = target: T1, Glycogen synthase kinase-3 beta (Homo sapiens, UniProt P49841); experiment: Inhibition of human recombinant GSKbeta at 25 uM
Method in brief: (§1)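 Recombinant human GSK-3β in 11 mM MOPS pH 7.4, 0.2 mM EDTA, 1.25 mM EGTA, 26.25 mM MgCl2, 0.25 mM orthovanadate. Substrate was 62.5 µM GS-2 peptide, with γ-[33P]ATP plus unlabeled ATP at 12.5 µM final. Reaction ran 30 min at 30 °C. Aliquots were spotted on P81 phosphocellulose, washed and scintillation-counted. IC50 came from nonlinear regression of inhibition curves.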
Target sequence in this assay (P49841 whole entry, looked up): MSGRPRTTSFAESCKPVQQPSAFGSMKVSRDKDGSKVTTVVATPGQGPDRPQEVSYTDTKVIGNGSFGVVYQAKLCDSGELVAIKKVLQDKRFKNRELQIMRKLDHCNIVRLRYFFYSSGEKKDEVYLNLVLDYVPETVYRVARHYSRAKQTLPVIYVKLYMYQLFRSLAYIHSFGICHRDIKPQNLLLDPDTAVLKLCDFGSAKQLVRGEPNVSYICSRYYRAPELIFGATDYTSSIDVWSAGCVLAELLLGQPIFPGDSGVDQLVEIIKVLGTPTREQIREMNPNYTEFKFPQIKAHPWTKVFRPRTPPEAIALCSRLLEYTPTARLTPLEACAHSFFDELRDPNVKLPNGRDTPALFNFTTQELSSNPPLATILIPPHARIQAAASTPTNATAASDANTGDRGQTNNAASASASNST

[2] = target: T1, Glycogen synthase kinase-3 beta; experiment: Inhibition of human recombinant GSKbeta; method in brief: as §1
Target sequence in this assay (P49841 whole entry): as the sequence (P49841 whole entry, looked up) above

[3] = target: Glycogen synthase kinase-3 alpha (Homo sapiens) (UniProt P49840); experiment: Inhibition of recombinant GSKalpha
Method in brief: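 Recombinant GSK-3α, run as the GSK-3β radiometric protocol: MOPS pH 7.4 buffer with EDTA, EGTA, MgCl2 and orthovanadate, plus γ-[33P]ATP. GS-2 peptide at 20 µM final and ATP at 26 µM. Incubated 12 min, then P81 filter binding and scintillation counting. IC50 by nonlinear regression.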

[4] = Inhibition of recombinant MAPK
Method in brief: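 ERK1 (recombinant MAP kinase) in ADBI buffer (20 mM MOPS pH 7.2, 25 mM β-glycerol phosphate, 5 mM EGTA, 1 mM sodium orthovanadate) with 10 µg myelin basic protein as substrate. ATP at 20 µM final. Incubated 15 min; otherwise as the GSK-3β radiometric P81 filter assay.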

[5] = target: Cyclin-dependent kinase 1 (Homo sapiens) (UniProt P06493); experiment: Inhibition of recombinant CDK1
Method in brief: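 Recombinant CDK-1 in ADBI buffer (20 mM MOPS pH 7.2, 25 mM β-glycerol phosphate, 5 mM EGTA, 1 mM sodium orthovanadate). Histone H1 substrate at […] and ATP at 22 µM final. Reaction run 15 min at 30 °C.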

[6] = target: Cyclin-dependent kinase 5/CDK5 activator 1 (Homo sapiens, UniProt Q00535); experiment: Inhibition of human recombinant CDK5/p35; format: protein-complex assay
Method in brief: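 Human recombinant cdk5-p35 with histone H1 substrate, run as the GSK-3β protocol: 11 mM MOPS pH 7.4, 0.2 mM EDTA, 1.25 mM EGTA, 26.25 mM MgCl2, 0.25 mM sodium orthovanadate, γ-[33P]ATP plus unlabeled ATP (12.5 µM final). Incubated 30 min at 30 °C, spotted on P81 phosphocellulose, washed, scintillation counted. IC50 by nonlinear regression of inhibition curves.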

[7] = Inhibition of recombinant PKA
Method in brief: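 Recombinant PKA catalytic subunit in ADBI buffer with Kemptide substrate and 35 µM unlabeled ATP. Incubated 20 min; otherwise as the other kinase assays (γ-[33P]ATP, P81 filter binding, scintillation counting).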

Chain of Cyclin-dependent kinase 1 (Homo sapiens) (P06493 whole entry, looked up): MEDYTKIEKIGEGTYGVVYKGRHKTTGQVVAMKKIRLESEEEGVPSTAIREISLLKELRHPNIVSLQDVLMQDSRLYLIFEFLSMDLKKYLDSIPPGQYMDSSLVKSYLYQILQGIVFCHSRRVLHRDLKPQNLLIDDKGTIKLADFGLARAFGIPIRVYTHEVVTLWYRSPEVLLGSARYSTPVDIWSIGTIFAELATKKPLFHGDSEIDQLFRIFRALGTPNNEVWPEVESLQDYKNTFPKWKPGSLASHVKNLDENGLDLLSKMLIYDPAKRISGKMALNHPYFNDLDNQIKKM
Chain of Glycogen synthase kinase-3 alpha (Homo sapiens) (P49840 2-483 limits assumed): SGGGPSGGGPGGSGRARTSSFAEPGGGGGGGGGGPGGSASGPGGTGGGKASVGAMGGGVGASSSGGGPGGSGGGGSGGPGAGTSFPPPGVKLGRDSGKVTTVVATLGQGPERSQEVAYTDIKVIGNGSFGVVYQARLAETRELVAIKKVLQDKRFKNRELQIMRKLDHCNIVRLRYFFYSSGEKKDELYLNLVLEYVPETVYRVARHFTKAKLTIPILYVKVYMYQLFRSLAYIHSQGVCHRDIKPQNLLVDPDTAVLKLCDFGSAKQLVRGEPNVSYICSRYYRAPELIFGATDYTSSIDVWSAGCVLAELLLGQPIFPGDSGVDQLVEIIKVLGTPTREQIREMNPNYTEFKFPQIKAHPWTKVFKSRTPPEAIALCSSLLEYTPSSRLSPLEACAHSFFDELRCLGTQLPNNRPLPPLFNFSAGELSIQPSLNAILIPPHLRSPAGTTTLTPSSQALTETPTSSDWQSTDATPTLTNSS
Chain of Cyclin-dependent kinase 5/CDK5 activator 1 (Q00535 whole entry): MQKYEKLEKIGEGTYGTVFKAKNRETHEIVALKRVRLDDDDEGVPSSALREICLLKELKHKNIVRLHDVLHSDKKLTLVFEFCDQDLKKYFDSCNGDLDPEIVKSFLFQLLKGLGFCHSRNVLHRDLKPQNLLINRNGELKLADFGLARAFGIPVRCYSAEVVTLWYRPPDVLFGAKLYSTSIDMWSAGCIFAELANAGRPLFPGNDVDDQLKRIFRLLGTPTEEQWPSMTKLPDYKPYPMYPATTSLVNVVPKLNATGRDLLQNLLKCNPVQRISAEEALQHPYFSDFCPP
Chain of Cyclin-dependent kinase 5/CDK5 activator 1 (Q15078 whole entry, further chain): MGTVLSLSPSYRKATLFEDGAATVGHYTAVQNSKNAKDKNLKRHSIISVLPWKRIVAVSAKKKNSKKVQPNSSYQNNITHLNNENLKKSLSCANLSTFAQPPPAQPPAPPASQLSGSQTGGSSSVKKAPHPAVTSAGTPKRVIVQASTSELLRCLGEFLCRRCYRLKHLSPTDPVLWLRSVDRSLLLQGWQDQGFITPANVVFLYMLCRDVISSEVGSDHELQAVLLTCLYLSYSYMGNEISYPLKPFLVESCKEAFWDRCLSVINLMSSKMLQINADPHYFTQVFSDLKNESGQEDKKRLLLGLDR

Structure (SMILES)	inhibition [1]	IC50 [2]	further results
O[C@]12C=C(c3nccc4c3[nH]c3ccccc34)[C@@H]3CCN(CCCCCCCC1)C[C@@]31C[C@@H]3CCCCCCN3[C@H]12	0%	–	–
CC(=O)Oc1cccc2c1[nH]c1c(C3=C/C4=C/C/C=C\CCCCN5CCC3[C@]3(C[C@@H]6/C=C\CCCCN6[C@@H]43)C5)nccc12 (stereo not given in full) [12,13-DEHYDRO-8-O-ACETYLMANZAMINE A]	79.1%	4.8 µM	–
O[C@]12C=C(c3nccc4c3[nH]c3ccccc34)[C@@H]3CCN(CCCC/C=C\CC1)C[C@@]31C[C@@H]3/C=C\CCCCN3[C@H]12 [MANZAMINE A]	–	10.2 µM	Activity [3]: inactive; Activity [4]: inactive; Activity [5]: inactive; IC50 [6]: 1.5 µM; Activity [7]: inactive
C1=C(c2nccc3c2[nH]c2ccccc23)C2CCN3CCCC/C=C\C/C=C/1[C@@H]1N4CCCC/C=C\[C@H]4C[C@]21C3 (stereo not given in full) [12,13-DEHYDROMANZAMINE A]	71.2%	5.4 µM	–
Oc1cccc2c1[nH]c1c(C3=C[C@@]4(O)CC/C=C\CCCCN5CC[C@@H]3[C@]3(CC6/C=C\CCCCN6[C@H]34)C5)nccc12 (stereo not given in full)	–	4.8 µM	–
CCCCCCCCCCCCn1c2ccccc2c2ccnc(C3=C[C@@]4(O)CC/C=C\CCCCN5CC[C@@H]3[C@]3(C[C@@H]6/C=C\CCCCN6[C@H]34)C5)c21	0%	–	–
O[C@]12C=C(c3nccc4c3[nH]c3ccccc34)C3CCN(CCCC/C=C\CC1)C[C@@]31C[C@]34CC[C@H](CCCN3[C@H]12)O4 (stereo not given in full)	88.4%	–	–
Oc1ccc2[nH]c3c(C4=C[C@@]5(O)CC/C=C\CCCCN6CCC4[C@]4(C[C@@H]7/C=C\CCCCN7[C@H]45)C6)nccc3c2c1 (stereo not given in full)	74.3%	16.6 µM	–
COC(=O)CCCCn1c2ccccc2c2ccnc(C3=C[C@@]4(O)CC/C=C\CCCCN5CCC3[C@]3(C[C@@H]6/C=C\CCCCN6[C@H]34)C5)c21 (stereo not given in full)	3%	–	–
O=C1CCCN2[C@@H](CC1)C[C@]13CN4CCCC/C=C\CC[C@](O)(C=C(c5nccc6c5[nH]c5c(OS(=O)(=O)c7ccc(Br)cc7)cccc56)C1CC4)[C@H]23 (stereo not given in full)	63%	23 µM	–
Cc1ccc(S(=O)(=O)Oc2cccc3c2[nH]c2c(C4=C[C@@]5(O)CC/C=C\CCCCN6CCC4[C@]4(C[C@H]7/C=C\CCCCN7[C@H]45)C6)nccc23)cc1 (stereo not given in full)	80.4%	–	–
COc1cccc2c3ccnc(C4=C[C@@]5(O)CC/C=C\CCCCN6CCC4[C@]4(C[C@@H]7/C=C\CCCCN7[C@H]45)C6)c3n(C)c12 (stereo not given in full)	72.4%	–	–
CC(=O)Nc1nc(C)c(S(=O)(=O)Oc2cccc3c2[nH]c2c(C4=C[C@@]5(O)CC/C=C\CCCCN6CCC4[C@]4(C[C@@H]7CCC(=O)CCCN7[C@H]45)C6)nccc23)s1 (stereo not given in full)	78.8%	8.5 µM	–
O=C1CCCN2[C@@H](CC1)C[C@]13CN4CCCC/C=C\CC[C@](O)(C=C(c5nccc6c5[nH]c5c(OS(=O)(=O)c7ccc(Cl)cc7)cccc56)C1CC4)[C@H]23 (stereo not given in full)	76.7%	7.2 µM	–
CC(C)COc1cccc2c3ccnc(C4=C[C@@]5(O)CC/C=C\CCCCN6CCC4[C@]4(C[C@@H]7/C=C\CCCCN7[C@H]45)C6)c3n(CC(C)C)c12 (stereo not given in full)	24.2%	–	–
CCOc1cccc2c3ccnc(C4=C[C@@]5(O)CC/C=C\CCCCN6CCC4[C@]4(C[C@@H]7/C=C\CCCCN7[C@H]45)C6)c3n(CC)c12 (stereo not given in full) [9-N-ETHYL-8-ETHOXY-MANZAMINE A]	78%	10.4 µM	–
Oc1cccc2c1[nH]c1c(C3=C[C@@]4(O)CCCCCCCCN5CCC3[C@]3(C[C@@H]6CCCCCCN6[C@H]34)C5)nccc12 (stereo not given in full)	29%	–	–
O=C1CCCN2[C@@H](CC1)C[C@]13CN4CCCC/C=C\CC[C@](O)(C=C(c5nccc6c5[nH]c5ccccc56)C1CC4)[C@H]23 (stereo not given in full) [MANZAMINE E]	–	25 µM	–
